Experiments:
[1] = system: Mus musculus; experiment: The in vivo tissue distribution of mouse blood without Propranolol preadministration in 90 min, value was fractional dose per fractional body weight of the organ; conditions: 1.5 h
[2] = system: Mus musculus; experiment: The in vivo tissue distribution of mouse brain without Propranolol preadministration in 10 min, value was fractional dose per fractional body weight of the organ
[3] = system: Mus musculus; experiment: The in vivo tissue distribution of mouse heart with Propranolol administration after 10 min, value was fractional dose per fractional body weight of the organ; format: ADME, organism-based
How it was run: (§1)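 Male CF-1 mice (25–30 g) anaesthetised with 2 mg sodium pentobarbital ip; blocked group given 0.1 mL of […] propranolol iv via tail vein (200 μg, 6.6 mg/kg), tracer 30 min later. 0.1 mL of 1–2 mCi/mL [18F]-labelled enantiomer iv via tail vein; killed by cervical dislocation, organs weighed and counted against weighed standards. %ID/g × body weight/100 gives unitless uptake; five mice per point (heart, blood, lung, kidney, liver, bone); mean ± SD.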

[4] = system: Mus musculus; experiment: The in vivo tissue distribution of mouse kidney with Propranolol administration after 90 min, value was fractional dose per fractional body weight of the organ; format: ADME, organism-based; conditions: 1.5 h
How it was run: (§2)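 Male CF-1 mice (25–30 g), anesthetised with 2 mg sodium pentobarbital ip 30 min before tracer. Where blocked, propranolol iv via tail vein (0.1 mL of […]; […]) about 30 min before tracer. Tracer given by tail vein, 0.1 mL at 1–2 mCi/mL. Mice killed by cervical dislocation at set times, organs weighed and counted. %ID/g × body weight/100 gives unitless uptake. Heart, brain, blood, lung, kidney, liver and bone n=5; average ± SD.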

[5] = system: Mus musculus; experiment: The in vivo tissue distribution of mouse heart with Propranolol administration after 90 min, value was fractional dose per fractional body weight of the organ; format: ADME, organism-based; conditions: 1.5 h
How it was run: as §2

[6] = system: Mus musculus; experiment: The in vivo tissue distribution of mouse bone with Propranolol administration after 180 min, value was fractional dose per fractional body weight of the organ; format: ADME, organism-based, Bone element; conditions: 3 h
How it was run: (§3)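 Male CF-1 mice (25–30 g), given 2 mg sodium pentobarbital ip 30 min before tracer. Blocked groups received propranolol iv by tail vein, 0.1 mL of 1 mg/mL. About 30 min later, 0.1 mL of [18F]tracer (1–2 mCi/mL) was injected by tail vein. Mice were killed by cervical dislocation at set times, and organs were weighed and counted. Uptake is %ID/g × body weight/100, average ± SD; n=5 for heart, brain, blood, lung, kidney, liver and bone.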

[7] = system: Mus musculus; experiment: The in vivo tissue distribution of mouse bone with Propranolol preadministration in 60 min, value was fractional dose per fractional body weight of the organ; format: ADME, organism-based, Bone element; conditions: 1 h
How it was run: as §2

[8] = system: Mus musculus; experiment: The in vivo tissue distribution of mouse heart with Propranolol preadministration in 180 min, value was fractional dose per fractional body weight of the organ; format: ADME, organism-based; conditions: 3 h
How it was run: as §3

[9] = system: Mus musculus; experiment: The in vivo tissue distribution of mouse brain without Propranolol preadministration in 60 min, value was fractional dose per fractional body weight of the organ; conditions: 1 h
[10] = system: Mus musculus; experiment: The in vivo tissue distribution of mouse liver with Propranolol administration after 40 min, value was fractional dose per fractional body weight of the organ; format: ADME, organism-based
How it was run: as §3

[11] = system: Mus musculus; experiment: The in vivo tissue distribution of mouse liver with Propranolol administration after 180 min, value was fractional dose per fractional body weight of the organ; format: ADME, organism-based; conditions: 3 h
How it was run: as §1

[12] = system: Mus musculus; experiment: The in vivo tissue distribution of mouse kidney with Propranolol administration after 40 min, value was fractional dose per fractional body weight of the organ; format: ADME, organism-based
How it was run: as §3

[13] = system: Mus musculus; experiment: The in vivo tissue distribution of mouse heart with Propranolol administration after 60 min, value was fractional dose per fractional body weight of the organ; format: ADME, organism-based; conditions: 1 h
How it was run: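 Male CF-1 mice, 25–30 g, anesthetized with 2 mg sodium pentobarbital ip. Propranolol pretreatment was 0.1 mL of 1 mg/mL iv by tail vein. About 30 min later, 0.1 mL of 1–2 mCi/mL [18F]tracer was given by tail vein. Mice were killed by cervical dislocation at set times. Organs were weighed and counted against weighed dose standards. %ID/g × body weight/100 gave fractional dose per fractional body weight. Blood and heart n=5.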

[14] = system: Mus musculus; experiment: The in vivo tissue distribution of mouse blood without Propranolol preadministration in 60 min, value was fractional dose per fractional body weight of the organ; conditions: 1 h
[15] = system: Mus musculus; experiment: The in vivo tissue distribution of mouse lung without Propranolol preadministration in 40 min, value was fractional dose per fractional body weight of the organ
[16] = system: Mus musculus; experiment: The in vivo tissue distribution of mouse lung with Propranolol administration after 90 min, value was fractional dose per fractional body weight of the organ; format: ADME, organism-based; conditions: 1.5 h
How it was run: as §1

[17] = system: Mus musculus; experiment: The in vivo tissue distribution of mouse brain with Propranolol preadministration in 90 min, value was fractional dose per fractional body weight of the organ; format: ADME, organism-based; conditions: 1.5 h
How it was run: as §2

[18] = system: Mus musculus; experiment: The in vivo tissue distribution of mouse liver without Propranolol preadministration in 90 min, value was fractional dose per fractional body weight of the organ; conditions: 1.5 h
[19] = system: Mus musculus; experiment: The in vivo tissue distribution of mouse liver without Propranolol preadministration in 60 min, value was fractional dose per fractional body weight of the organ; conditions: 1 h
[20] = system: Mus musculus; experiment: The in vivo tissue distribution of mouse lung without Propranolol preadministration in 180 min, value was fractional dose per fractional body weight of the organ; conditions: 3 h
[21] = system: Mus musculus; experiment: The in vivo tissue distribution of mouse kidney with Propranolol administration after 10 min, value was fractional dose per fractional body weight of the organ; format: ADME, organism-based
How it was run: as §3

[22] = system: Mus musculus; experiment: The in vivo tissue distribution of mouse brain with Propranolol administration after 60 min, value was fractional dose per fractional body weight of the organ; format: ADME, organism-based; conditions: 1 h
How it was run: as §2

[23] = system: Mus musculus; experiment: The in vivo tissue distribution of mouse bone with Propranolol administration after 90 min, value was fractional dose per fractional body weight of the organ; format: ADME, organism-based, Bone element; conditions: 1.5 h
How it was run: as §2

[24] = system: Mus musculus; experiment: The in vivo tissue distribution of mouse kidney without Propranolol preadministration in 20 min, value was fractional dose per fractional body weight of the organ
[25] = system: Mus musculus; experiment: The in vivo tissue distribution of mouse liver with Propranolol administration after 60 min, value was fractional dose per fractional body weight of the organ; format: ADME, organism-based; conditions: 1 h
How it was run: as §1

[26] = system: Mus musculus; experiment: The in vivo tissue distribution of mouse kidney with Propranolol administration after 120 min, value was fractional dose per fractional body weight of the organ; format: ADME, organism-based; conditions: 2 h
How it was run: as §2

[27] = system: Mus musculus; experiment: The in vivo tissue distribution of mouse lung with Propranolol administration after 180 min, value was fractional dose per fractional body weight of the organ; format: ADME, organism-based; conditions: 3 h
How it was run: as §2

[28] = system: Mus musculus; experiment: The in vivo tissue distribution of mouse bone without Propranolol preadministration in 120 min, value was fractional dose per fractional body weight of the organ; conditions: 2 h
[29] = system: Mus musculus; experiment: The in vivo tissue distribution of mouse kidney with Propranolol administration after 20 min, value was fractional dose per fractional body weight of the organ; format: ADME, organism-based
How it was run: as §3

[30] = system: Mus musculus; experiment: The in vivo tissue distribution of mouse liver with Propranolol administration after 20 min, value was fractional dose per fractional body weight of the organ; format: ADME, organism-based
How it was run: as §3

[31] = system: Mus musculus; experiment: The in vivo tissue distribution of mouse bone with Propranolol preadministration in 40 min, value was fractional dose per fractional body weight of the organ; format: ADME, organism-based, Bone element
How it was run: as §2

CC(C[18F])NC[C@H](O)COc1cccc2[nH]c3ccccc3c12 (some centres not stated)
Dose/organ [1]: 0.66 | Dose/organ [2]: 1.18 | Dose/organ [3]: 1.06 | Dose/organ [4]: 0.92 | Dose/organ [5]: 0.35 | Dose/organ [6]: 2.72 | Dose/organ [7]: 0.72 | Dose/organ [8]: 0.4 | Dose/organ [9]: 0.81 | Dose/organ [10]: 1.66 | Dose/organ [11]: 0.59 | Dose/organ [12]: 1.64 | Dose/organ [13]: 0.29 | Dose/organ [14]: 0.6 | Dose/organ [15]: 6.16 | Dose/organ [16]: 1.06 | Dose/organ [17]: 0.8 | Dose/organ [18]: 1.09 | Dose/organ [19]: 1.32 | Dose/organ [20]: 4.8 | Dose/organ [21]: 4.18 | Dose/organ [22]: 0.25 | Dose/organ [23]: 0.72 | Dose/organ [24]: 2.89 | Dose/organ [25]: 1.17 | Dose/organ [26]: 0.38 | Dose/organ [27]: 0.72 | Dose/organ [28]: 1.08 | Dose/organ [29]: 2.19 | Dose/organ [30]: 1.85 | Dose/organ [31]: 0.71

CC(C[18F])NC[C@@H](O)COc1cccc2[nH]c3ccccc3c12 (some centres not stated)
Dose/organ [1]: 0.43 | Dose/organ [2]: 0.82 | Dose/organ [3]: 1 | Dose/organ [4]: 1.57 | Dose/organ [5]: 0.48 | Dose/organ [6]: 2.98 | Dose/organ [7]: 1.08 | Dose/organ [8]: 0.14 | Dose/organ [9]: 0.37 | Dose/organ [10]: 2.11 | Dose/organ [11]: 0.5 | Dose/organ [12]: 2.7 | Dose/organ [13]: 0.57 | Dose/organ [14]: 0.42 | Dose/organ [15]: 3.29 | Dose/organ [16]: 1.03 | Dose/organ [17]: 0.35 | Dose/organ [18]: 1.25 | Dose/organ [19]: 2.56 | Dose/organ [20]: 0.84 | Dose/organ [21]: 5.1 | Dose/organ [22]: 0.62 | Dose/organ [23]: 1.57 | Dose/organ [24]: 4.8 | Dose/organ [25]: 1.61 | Dose/organ [26]: 0.63 | Dose/organ [27]: 0.26 | Dose/organ [28]: 0.78 | Dose/organ [29]: 4.43 | Dose/organ [30]: 3 | Dose/organ [31]: 0.95
